Laboratory results reported in ChEMBL document CHEMBL4513216, “Probing the Open Global Health Chemical Diversity Library for Multistage-Active Starting Points for Next-Generation Antimalarials” (ACS Infect Dis, 2020).

Experiment: Toxicity liver stage against HepG2, at 10uM
Type: cell-based
Design: test concentration 10 uM, cell line HepG2-A16-CD81EGFP
Conditions: human, HepG2-A16-CD81EGFP cells; read-out: INHIBITION
Method in brief: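 Uninfected HepG2-A16-CD81EGFP cells, 3 × 10^3 per well, 1536-well, plated on prespotted compound at 10 μM final, parasite-free screening media added to match infected plates; puromycin 10 μM positive, DMSO 0.5% negative; run in parallel with 48 h PbLuc assay at 37 °C, 5% CO2; viability by CellTiter-Glo luminescence, normalized to controls.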

Structure (SMILES)	cytotoxicity at 10 µM
FC1(F)CCN(Cc2ccccn2)CC12CCN(c1cnccn1)C2 (stereo not given)	-108%
COCC1CN(Cc2cc(C)on2)Cc2cn(CC3CCCC3)nc21 (stereo not given)	6.4%
O=C(Nc1cccnc1-n1cncn1)C1CCC1	-4.32%
O=C(c1ccccc1-n1cccn1)N1CCC(Nc2cccnn2)CC1	-15.9%
Cc1cc(C(=O)NC2CCc3c(ccc(=O)n3CC(C)C)C2)no1 (stereo not given)	7.15%
c1ccc(CN2CCc3c(COCc4ccncc4)cncc3C2)nc1	6.53%
CC(C)c1nnc2n1CCN(C(=O)c1cccc(C(F)(F)F)c1)C2	4.09%
OC1(Cn2ccc3ncccc32)CCN(Cc2cc(F)cc(F)c2)CC1	-5.41%
CC(C)CC(=O)N1CCN(C(=O)NC(C)C)CC2(CC(=O)N(C)C2)C1 (stereo not given)	3.25%
CC(=O)c1ccc(N2CCCC(CO)(CCOc3ccccc3)C2)nc1 (stereo not given)	3.15%
O=C(c1cc(C2CCCC2)no1)N1CCCCC1	-3.05%
c1cc(CN2CCC3(CC2)COC(COCC2CC2)C3)co1 (stereo not given)	-4.19%
CC(Cn1ccnc1)NS(=O)(=O)c1ccc(F)c(Cl)c1 (stereo not given)	9.25%
CC(C)NC(=O)NC(C)c1ccc(-c2ccncc2)cc1 (stereo not given)	0.67%
Cc1ccc(CN(CCN(C)C)C(=O)Nc2ccc(C)c(C#N)c2)s1	5.57%
O=C([C@@H]1CCCO1)N1CCN(Cc2ccncc2)c2ncccc2C1	-95.7%
CC(=O)Nc1ccc(S(=O)(=O)N2CCOC(Cn3ccnc3)C2)cc1 (stereo not given)	0.166%
O=C(c1ccc2c(c1)COC2)N1CCC(Nc2ccccc2)CC1	-7.54%
O=C1CCC2(CCC(NCc3ccoc3)CC2)N1 (stereo not given)	1.14%
CC1(C)OCC2(CO1)CN(S(=O)(=O)c1ccc(Cl)s1)C2	-0.295%
Cc1ccc(C)c(C(=O)N2CCC3(CCC(=O)N(CC(N)=O)C3)CC2)c1	17.7%
O=c1c(-c2ccnc(NC3CCCCC3)n2)cnc2sc(Cl)cn12	-6.22%
CCn1ccnc1CN(C)Cc1nc(Cc2cccc(F)c2)no1	-4.44%
COCCNc1c(-c2ccc(Cl)cc2)c(=O)c1=O	-1.99%
CC(C)Cc1cc(C(=O)N2CCC(N3CCCC3)CC2)cc(O)n1	4.64%
CCN(CCc1nccs1)C(=O)c1ccco1	15.4%
COc1cccc(-c2cc(C(=O)NCCCn3nc(C)cc3C)[nH]n2)c1	-5.86%

Structure (SMILES)	cytotoxicity at 10 µM
O=C1CSCN1Cc1nc(-c2ccc(N3CCCCC3)cc2)no1	-6.79%
CC(NC(=O)c1sccc1C1CC1)c1ccc2c(c1)CC(=O)N2 (stereo not given)	1.66%
c1ccc(-c2nc3c(c(NCCCn4cncn4)n2)CCNCC3)nc1	-45.6%
Cc1c(Cl)cccc1S(=O)(=O)N1C[C@H]2CC[C@@H](C1)N(C)C2=O	3.42%
Cc1cc(CN2CCC(CNC(=O)CN3CCCCCC3)C2)[nH]n1 (stereo not given)	-131%
Cn1cc(CN2CCc3nc(-c4ccccn4)nc(O)c3C2)cn1	-3.81%
Cc1ccc(S(=O)(=O)Nc2ccc(-n3ccnc3C)nc2)cc1N(C)C	-3.78%
CS(=O)(=O)N1CCC2(CC1)COC(COc1cccnc1)C2 (stereo not given)	7.61%
O=C(Nc1ccc(Cn2cccn2)cc1)N1CCC(CO)CC1	47.8%
O=C(C1CC1)N1CC[C@H](c2nnc(-c3ccccc3F)o2)C1	0.705%
CC1(C)CCC(C(=O)N2CCCO2)c2ccccc21 (stereo not given)	-0.636%
Cc1nc([C@@H]2C[C@@H]3CCN(C(=O)Cc4cccc(F)c4)C[C@H]3O2)no1	4.17%
Cn1ccnc1C1(O)CCCN(Cc2ccncc2)CC1 (stereo not given)	1.52%
Cn1ccnc1CN1CCCC1c1noc(C2CC2)n1 (stereo not given)	0.265%
Cc1cnn(CC2CN(CC(=O)Nc3nncs3)CCO2)c1 (stereo not given)	-10%
Cc1ncsc1CN1C[C@@H]2CN(S(C)(=O)=O)CCO[C@@H]2C1	-105%
Cc1cc(C)nc(NC2CC(=O)N(C(C)(C)C)C2)n1 (stereo not given)	-5.81%
NC(=O)C1CCCN(C(=O)c2ccn(-c3ccc(F)cc3)n2)C1 (stereo not given)	-3.63%
CC(O)c1cn(Cc2cccc(C(F)(F)F)c2)nn1 (stereo not given)	14.1%
Cc1nc(C)n(CC2CCCN(CC(=O)Nc3nnc(C)s3)C2)n1 (stereo not given)	-18.9%
Cc1ccc(CN2C[C@@H]3CCCO[C@@H]3[C@H](NS(C)(=O)=O)C2)o1	5.16%
NC(=O)CCN1CCC(C(=O)c2cc(F)ccc2F)CC1	-4.89%
C[C@H]1C(=O)NC[C@H]2CN(CCc3ccccc3)C[C@H]21	2.64%
O=C(CNC(=O)c1cnccn1)Nc1ncc[nH]1	-43.4%
Cc1cccc(CN2CC[C@H]3C[C@@H](C)O[C@@H]3C2)n1	-65.5%
Cc1nc(Cn2nc(C3CCNCC3)n(Cc3ccccc3)c2=O)no1	-19.3%
CCS(=O)(=O)N1C[C@@H]2CN(Cc3ccco3)CCO[C@@H]2C1	-122%

Structure (SMILES)	cytotoxicity at 10 µM
CS(=O)(=O)N1CCOC(CNC(=O)c2cccc(C#N)c2)C1 (stereo not given)	-5.69%
Cc1cc(C(=O)Nc2nnn[nH]2)ccc1I	-2.08%
Cc1cc(CN2C[C@@H]3COC[C@]3(CNC(=O)c3ccco3)C2)no1	-71.1%
Cc1ccccc1C(C(=O)N(C)CCc1cnn(C)c1)N(C)C (stereo not given)	-3.57%
CSc1ccc(CNC(c2ccccc2F)c2nccn2C)cc1 (stereo not given)	1.75%
CO[C@@H]1CCN(Cc2cccc(C)n2)[C@@H]2CN(Cc3ccncc3)C[C@@H]21	0.951%
Cc1ncncc1C(=O)N1CCC(O)(CN(C)Cc2ccc(F)cc2)C1 (stereo not given)	-7.16%
O=C(NC1CCOC1)c1cccc(S(=O)(=O)NCCCc2ncc[nH]2)c1 (stereo not given)	-2.26%
C[S+]([O-])c1ccc(CNc2ccc(F)cc2OC(F)F)cc1 (stereo not given)	0.752%
CN(C)Cc1nn(C)c2c1CCN(C(=O)CC1CC1)C2	-3.86%
COC(=O)C(C)(C)NC(=O)C1CC(=O)N(C)C1 (stereo not given)	-8.92%
Cc1noc(C)c1-c1cccc(C2CCNCC2)n1	2.98%
CN(CC(=O)N(C)C1CCCCC1)Cc1nc2c(cnn2C)c(=O)[nH]1	9.12%
Cc1cccc(CN2C(=O)CO[C@@H]3CN(C4CCOCC4)C[C@H]32)c1	-146%
CC(C)CCn1nc2ccc(S(=O)(=O)N3CCOCC3)cn2c1=O	-2.13%
Cc1ccc(C(=O)NCc2cccnc2-n2cncn2)cc1S(C)(=O)=O	4.5%
NC(=O)Nc1cccc(CNC(=O)CCCc2ccccc2)c1	-10.1%
O=C(c1ccoc1)N1CCC2(CC1)COC(COc1ccccn1)C2 (stereo not given)	-123%
CC(C)c1nc(CN(C)C2CCN(CC(F)(F)F)C2)no1 (stereo not given)	-15.8%
CC(=O)N[C@H]1CCO[C@@H](c2cccc(NC(=O)Cc3ccccc3)c2)C1	8.3%
CCc1nc(CCNC(=O)Nc2cc(C(N)=O)ccc2OC)cs1	1.43%
Cc1nc(NCCO)cc(C(C)Cn2nc(C)c(C)c2C)n1 (stereo not given)	4.41%
CCOc1ccc(NC(=O)N2CCNC(=O)C2)c(C(F)(F)F)c1	7.09%
COCCCNC(=O)C1CCN(CC2(O)CCC(C)CC2)CC1 (stereo not given)	21.6%
CCN(c1ccc(C(=O)Nc2c(C)nn(C(C)C)c2C)cc1)C(C)C	-2.92%
Cc1nc(N2CCOCC2)nc(C)c1NC(=O)Cc1ccc(Cl)cc1	-4%
